Experimental findings from ChEMBL document CHEMBL3351816, “Structure-based optimization of a peptidyl inhibitor against calcineurin-nuclear factor of activated T cell (NFAT) interaction” (J Med Chem, 2014) are described below.

Series [1] is described as follows: Binding affinity to GST-calcineurin fusion protein substrate docking site (unknown origin) expressed in Escherichia coli BL21 cells by fluorescence anisotropy assay. More on the design: species or system Homo sapiens. The gist of the method:
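GST–CN fusion expressed in E. coli BL21, glutathione-Sepharose purified. FA read at ex 485/em 525 nm; KD from fitting FA versus CN concentration with correction for fluorophore–protein interaction.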
Background: Fluorescence polarisation rises when a labelled molecule tumbles more slowly, as on binding a larger partner.

Series [2] in a line: (§1) Inhibition of FITC-labelled […] binding to calcineurin (unknown origin) by modified fluorescence anisotropy assay. Also on record: species or system Homo sapiens.
Series [3] is filed under the species Homo sapiens. The description is as §1.
In series [4] the target is Albumin (Bos taurus, UniProt P02769). Nature of the series: Binding affinity to bovine serum albumin. It counts as ADME. The following applies: cattle, isolated protein.
For series [5], the target named is T1, Tyrosine-protein phosphatase non-receptor type 1 (Homo sapiens, UniProt P18031).
T1 sequence (P18031 whole entry): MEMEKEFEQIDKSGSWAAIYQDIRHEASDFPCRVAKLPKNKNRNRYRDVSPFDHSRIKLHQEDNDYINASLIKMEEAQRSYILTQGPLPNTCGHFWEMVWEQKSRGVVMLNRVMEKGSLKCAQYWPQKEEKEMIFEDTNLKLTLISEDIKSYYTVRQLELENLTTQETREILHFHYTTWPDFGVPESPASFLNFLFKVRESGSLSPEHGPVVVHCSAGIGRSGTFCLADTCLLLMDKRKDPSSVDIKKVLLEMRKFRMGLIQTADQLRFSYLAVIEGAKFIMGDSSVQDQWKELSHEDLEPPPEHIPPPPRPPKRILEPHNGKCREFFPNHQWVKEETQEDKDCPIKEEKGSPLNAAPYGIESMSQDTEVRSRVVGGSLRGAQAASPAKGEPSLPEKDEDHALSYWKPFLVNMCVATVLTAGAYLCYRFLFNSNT
Nature of the series: Binding affinity to PTP1B (unknown origin).

Series [6] deals with Tyrosine-protein phosphatase non-receptor type 6 (Homo sapiens, UniProt P29350). Nature of the series: Binding affinity to SHP1 (unknown origin).
In series [7] the test system is GTPase KRas (Homo sapiens), P01116 [G12V]. Kind of series: Binding affinity to K-Ras G12V mutant (unknown origin).
In series [8] the target is Growth factor receptor-bound protein 2 (Homo sapiens) (UniProt P62993). Kind of series: Binding affinity to SH2 domain of Grb2 (unknown origin).
Series [9] has as its system HeLa. Nature of the series: Inhibition of calcineurin in human HeLa cells assessed as blocked of GFP-NFAT translocation at 500 nM prior to ionomycin treatment by fluorescence based confocal microscopy in presence of ionomycin. It counts as cell-based. The gist of the method:
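HeLa cells stably expressing GFP–NFAT1 pretreated with R11-conjugated peptide (500 nM), then stimulated with ionomycin. Time-lapse live-cell confocal imaging; increase in nuclear fluorescence after 10 min ionomycin compared with inhibitor-free control (100%). Mean ± SD from at least 30 cells; two-tailed t test.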

The test system of series [10] is Serum. Nature of the series: Drug metabolism in 25% human serum assessed as compound remaining at 37 degC. The format is ADME, cell-free. The gist of the method: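 Peptide incubated in human serum diluted to 25% at 37 °C; remaining intact peptide quantified by HPLC over time up to 6 h.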
Series [11] deals with Serum. Kind of series: Drug metabolism in 25% human serum at 37 degC at 6 hrs. It counts as ADME, cell-free. The gist of the method:
(§2)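 Peptides were incubated in diluted human serum (25%) at 37 °C for up to 6 h. The amount of intact peptide remaining was monitored over time by HPLC.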

The nature of series [12]: Half life in 25% human serum at 37 degC. It counts as ADME. The gist of the method: as §2

Activity calls are given as the source filed them. Numbered stars: 1 amine (or outer) side, 2 acyl side, 3 side chain; on linkers, the order of the positions; unused ones are H or OH. Square brackets hold non-standard residues; d marks the D form. Peptide text beside a SMILES is read from it. X1 = CC1(C)SC[C@@H](C(=O)[*:2])N1[*:1]; Tle = CC(C)(C)[C@H](N)C(=O)O

Chain of GTPase KRas (Homo sapiens), P01116 [G12V] (P01116 whole entry G12V, the tested form may be a part): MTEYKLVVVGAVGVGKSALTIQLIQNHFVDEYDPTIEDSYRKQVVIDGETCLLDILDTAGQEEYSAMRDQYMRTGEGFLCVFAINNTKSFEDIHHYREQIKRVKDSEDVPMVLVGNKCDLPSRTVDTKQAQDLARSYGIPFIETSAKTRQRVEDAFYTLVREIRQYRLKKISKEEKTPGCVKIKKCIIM
Chain of Albumin (P02769 whole entry): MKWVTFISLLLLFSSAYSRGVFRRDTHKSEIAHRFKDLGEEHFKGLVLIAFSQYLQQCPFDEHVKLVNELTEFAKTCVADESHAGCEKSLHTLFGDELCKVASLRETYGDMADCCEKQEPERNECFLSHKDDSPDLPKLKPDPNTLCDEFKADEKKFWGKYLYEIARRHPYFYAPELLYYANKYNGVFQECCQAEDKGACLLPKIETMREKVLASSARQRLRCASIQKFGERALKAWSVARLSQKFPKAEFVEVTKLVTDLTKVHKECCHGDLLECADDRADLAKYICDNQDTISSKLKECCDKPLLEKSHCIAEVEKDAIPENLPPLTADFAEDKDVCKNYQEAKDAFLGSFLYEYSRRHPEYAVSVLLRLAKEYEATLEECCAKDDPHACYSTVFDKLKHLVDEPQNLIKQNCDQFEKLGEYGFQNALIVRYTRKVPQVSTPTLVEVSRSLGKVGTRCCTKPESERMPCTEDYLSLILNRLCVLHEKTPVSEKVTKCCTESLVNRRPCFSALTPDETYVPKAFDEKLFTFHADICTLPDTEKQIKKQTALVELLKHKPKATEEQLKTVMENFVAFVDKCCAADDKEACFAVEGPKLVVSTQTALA
Chain of Tyrosine-protein phosphatase non-receptor type 6 (P29350 whole entry): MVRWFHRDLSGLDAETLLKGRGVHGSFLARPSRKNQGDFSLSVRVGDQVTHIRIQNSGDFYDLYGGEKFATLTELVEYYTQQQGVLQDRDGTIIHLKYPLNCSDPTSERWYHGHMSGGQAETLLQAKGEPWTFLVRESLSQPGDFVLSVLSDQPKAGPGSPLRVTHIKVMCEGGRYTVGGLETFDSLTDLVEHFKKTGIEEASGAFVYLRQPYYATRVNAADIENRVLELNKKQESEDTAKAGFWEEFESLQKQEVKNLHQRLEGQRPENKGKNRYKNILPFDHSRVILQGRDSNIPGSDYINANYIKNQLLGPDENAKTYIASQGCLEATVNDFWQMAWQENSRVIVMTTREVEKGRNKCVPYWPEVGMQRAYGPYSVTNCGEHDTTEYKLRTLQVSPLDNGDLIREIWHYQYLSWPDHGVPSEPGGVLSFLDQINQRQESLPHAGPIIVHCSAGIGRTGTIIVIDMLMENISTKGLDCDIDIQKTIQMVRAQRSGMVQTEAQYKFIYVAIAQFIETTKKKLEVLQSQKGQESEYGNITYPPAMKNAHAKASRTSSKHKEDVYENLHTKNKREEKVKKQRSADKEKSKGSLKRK
Chain of Growth factor receptor-bound protein 2 (Homo sapiens) (P62993 whole entry, looked up, the tested form may be a part): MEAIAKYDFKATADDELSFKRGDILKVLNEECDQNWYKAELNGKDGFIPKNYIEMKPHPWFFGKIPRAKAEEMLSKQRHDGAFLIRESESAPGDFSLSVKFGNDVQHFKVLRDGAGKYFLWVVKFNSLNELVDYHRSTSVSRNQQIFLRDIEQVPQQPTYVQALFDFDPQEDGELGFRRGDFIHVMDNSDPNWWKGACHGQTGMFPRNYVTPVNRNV

As for `CC[C@H](C)[C@H](NC(=O)[C@@H](NC(=O)[C@@H](NC(=O)[C@@H](NC(=O)[C@@H]1CCCN1C(=O)[C@H](Cc1cnc[nH]1)NC(=O)[C@@H]1CCCN1C(=O)CN)C(C)(C)C)[C@@H](C)CC)C(C)(C)C)C(=O)N[C@H](C(=O)NCC(=O)N1[C@H](C(=O)N[C@@H](Cc2cnc[nH]2)C(=O)N[C@@H](CCC(=O)O)C(=O)N[C@@H](CCC(=O)O)C(=O)O)CSC1(C)C)[C@@H](C)O` (H-GPHP[Tle]I[Tle]ITG[X1]HEE-OH), the values for the Kd in series [1], in series [5] and in series [6] were 2.6 nM, 9000 nM and above 15000 nM, respectively. For the same compound, the IC50 (usually the midpoint of a concentration-inhibition curve) in series [2] was 110 nM. Besides, the inhibition – broadly, the change of the read-out against control, counted positive when it falls – was “Dose-dependent effect” in [3] and 95% in [9]. The Activity entry in series [4] was “Not Active”. Further, the outcome in series [7] and in series [8] was inactive. In addition, the Stability in series [10] is recorded as 60%.

On to `CC[C@H](C)[C@H](NC(=O)[C@@H](NC(=O)[C@@H](NC(=O)[C@@H](NC(=O)[C@@H]1CCCN1C(=O)[C@H](Cc1cnc[nH]1)NC(=O)[C@@H]1CCCN1C(=O)CN)C(C)(C)C)[C@@H](C)CC)C(C)(C)C)C(=O)N[C@H](C(=O)NCC(=O)N1CCC[C@H]1C(=O)N[C@@H](Cc1cnc[nH]1)C(=O)N[C@@H](CCC(=O)O)C(=O)N[C@@H](CCC(=O)O)C(=O)O)[C@@H](C)O` (H-GPHP[Tle]I[Tle]ITGPHEE-OH), for which, in series [1], the Kd (commonly the free concentration of one partner at which half of the binding sites on the other are occupied at equilibrium, for simple one-to-one binding) stood at 43 nM. Also, the IC50 in series [2] was 280 nM. Further, the inhibition result in [3] was “Dose-dependent effect”.

As for H-GPHAVAVAAGPHEE-OH, in series [1], the Kd is above 200000 nM.

With `CCCOC(=O)CNC(=O)[C@H](CCC(=O)O)NC(=O)[C@H](CCC(=O)O)NC(=O)[C@H](Cc1cnc[nH]1)NC(=O)[C@@H]1CSC(C)(C)N1C(=O)CNC(=O)[C@@H](NC(=O)[C@@H](NC(=O)[C@@H](NC(=O)[C@@H](NC(=O)[C@@H](NC(=O)[C@@H]1CCCN1C(=O)[C@H](Cc1cnc[nH]1)NC(=O)[C@@H]1CCCN1C(=O)CNC(=O)CCSSC[C@H](NC(=O)[C@H](CCCNC(=N)N)NC(=O)[C@H](CCCNC(=N)N)NC(=O)[C@H](CCCNC(=N)N)NC(=O)[C@H](CCCNC(=N)N)NC(=O)[C@H](CCCNC(=N)N)NC(=O)[C@H](CCCNC(=N)N)NC(=O)[C@H](CCCNC(=N)N)NC(=O)[C@H](CCCNC(=N)N)NC(=O)[C@H](CCCNC(=N)N)NC(=O)[C@H](CCCNC(=N)N)NC(=O)[C@H](CCCNC(=N)N)NC(C)=O)C(N)=O)C(C)(C)C)[C@@H](C)CC)C(C)(C)C)[C@@H](C)CC)[C@@H](C)O`, the inhibition in [9] amounted to 95%.

With `CC[C@H](C)[C@H](NC(=O)[C@@H](NC(=O)[C@@H]1CCCN1C(=O)[C@H](Cc1cnc[nH]1)NC(=O)[C@@H]1CCCN1C(=O)CN)C(C)C)C(=O)N[C@H](C(=O)N[C@H](C(=O)N[C@H](C(=O)NCC(=O)N1CCC[C@H]1C(=O)N[C@@H](Cc1cnc[nH]1)C(=O)N[C@@H](CCC(=O)O)C(=O)N[C@@H](CCC(=O)O)C(=O)O)C(C)O)[C@@H](C)CC)C(C)C` (stereo not given in full), the Kd in [1] was found to be 477 nM. Moreover, the IC50 in [2] was 4100 nM. Also, the inhibition entry in [3] is “Dose-dependent effect”. Moreover, the Stability result in series [11] is on record as “Unstable”. For the same compound, the half-life – broadly, the time needed for the level to fall by half in the phase considered – in series [12] is 1 h.
